The values that follow come from publication PMC2585546 (Bioorganic & medicinal chemistry, 2008).

Experiment [1] deals with RNA A. Nature of the experiment: Thiazole orange fluorescent intercalator displacement. It is filed as binding. The settings on record: read-out: Dissociation constants (FID); apparent KD from IC50, competitive model; 50 mM Bis-Tris·HCl pH 7.0, 100 mM NaCl, 10 mM MgCl2, 50 nM thiazole orange, 100 nM RNA A, 25 °C; average of three independent measurements ± SD.
In experiment [2] the test system is RNA A. Nature of the experiment: Thiazole orange fluorescence enhancement on RNA binding.
Experiment [3] has as its system RNA B. Kind of experiment: Thiazole orange fluorescence enhancement on RNA binding. The arrangement: species or system human. As to conditions: thiazole orange 2.6 µM, RNA 2 µM. An outline of the steps: (§1)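 Fold rise in thiazole orange fluorescence, with the dye at 2.6 µM and each RNA at 2 µM. RNA A is an in vitro selected aptamer stem-loop, used as supplied. RNA B (human pre-miRNA 23b sequence) and control stem-loop RNA C were 2'-ACE-deprotected (100 mM acetic acid, TEMED to pH 3.8, 60 °C, 30 min), phenol/chloroform-extracted, ethanol-precipitated and kept in water at −20 °C.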

In experiment [4] the test system is RNA C. The description is as above. As to conditions: thiazole orange 2.6 µM, RNA 2 µM. An outline of the steps: as §1

In the case of `NC[C@@H]1O[C@H](O[C@H]2[C@@H](O)[C@H](O[C@H]3[C@@H](O)[C@H](N)C[C@H](N)[C@H]3O[C@H]3O[C@H](CN)[C@@H](O)[C@H](O)[C@H]3N)O[C@@H]2CO)[C@H](N)[C@@H](O)[C@@H]1O` [compound 7, neomycin], in experiment [1], the Kd was more than 60 µM.

Turning to `NC[C@H]1O[C@H](O[C@H]2[C@H](O)[C@@H](O[C@H]3O[C@H](CO)[C@@H](O)[C@H](N)[C@H]3O)[C@H](N)C[C@@H]2N)[C@H](O)[C@@H](O)[C@@H]1O` [compound 8, kanamycin], in experiment [1], the Kd is more than 100 µM.

Turning to `CN1C(=Cc2cc[n+](C)c3ccccc23)Sc2ccccc21` [thiazole orange], in experiment [2] (thiazole orange 50 nM, RNA A 100 nM), the “Fold stimulation of thiazole orange fluorescence by RNA A” value is reported as approximately 20 fold. Besides, in experiment [2] (thiazole orange 2.6 µM, RNA 2 µM), the “Fold enhancement of thiazole orange fluorescence by RNA A” value was determined as 2308 fold. Further, in experiment [3], the “Fold enhancement of thiazole orange fluorescence by RNA B” value was 977 fold. Also, the “Fold enhancement of thiazole orange fluorescence by control RNA C” value in experiment [4] came to 96 fold.
